Test results taken from PubChem BioAssay AID1046 (PCMD, 2008).
Hit rate of the full screen: of about 220,000 compounds, about 560 (0.25%) were called active.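 Rule for the calls: active = inhibition at or above 40%; inactive = inhibition below 40%.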 The sample as a whole holds a higher share of actives than the screen did.

target: Prothrombin (Homo sapiens) (UniProt P00734); assay: blockers of thrombin peptide substrate cleavage – biochemical, 1536-well, fluorogenic AMC substrate, counter-screen for coagulation protease inhibitor project, primary screen (AID 1046); conditions: alpha-thrombin, Boc-VPR-AMC fluorogenic substrate cleavage; at 5 µM; active compounds read high;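 note: 0% = enzyme with no compound and 100% = wells without enzyme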
Method in brief: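 signal = AMC fluorescence, 355/460 nm | material = human alpha-thrombin enzyme | control set = enzyme without compound as high, wells lacking enzyme as low | times = reaction at room temperature | read-out basis = percent inhibition scaled between no-compound controls and no-enzyme blanks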

Row | Compound | inhibition
1 | Cc1ccccc1CC1(CO)CCCN(C(=O)c2cc(-c3ccccc3)no2)C1 (stereo unspecified) | -8.1% (inactive)
2 | CCO[C@@H]1OC(C(=O)NC2CC2)=C[C@H](C)[C@H]1CCCO | -5.9% (inactive)
3 | O=C(NNC(=S)Nc1ccc(F)cc1)[C@H]1C[C@@H]1c1ccccc1 | -10.3% (inactive)
4 | Cc1c([N+](=O)[O-])c(N)nn1C | 5.35% (inactive)
5 | CCc1nnc(NC(=O)CCC(=O)O)s1 | 8.11% (inactive)
6 | CCOC(=O)C1CCN(c2ccc(C(=O)O)cc2[N+](=O)[O-])CC1 | -6.48% (inactive)
7 | Cc1ccc(C)c(NC(=O)C2Cc3ccccc3CN2C(=O)OCc2ccccc2)c1 (stereo unspecified) | 104% (active)
8 | O=C(Nc1cc2c3c(c1)C1CCCC1CN3CC1CCCC21)c1ccc([N+](=O)[O-])cc1 (stereo unspecified) | 101% (active)
9 | O=C(NC(=S)Nc1cc(C(F)(F)F)ccc1N1CCOCC1)c1ccc(-c2cccc(Cl)c2)o1 | -10.3% (inactive)
10 | O=C(NCC1CCCO1)c1cc(-c2ccccc2)nc2ccccc12 (stereo unspecified) | 3.52% (inactive)
11 | Cc1cc(=O)[nH]c(S)c1C#N | -5% (inactive)
12 | Cc1cc(CO)nn1-c1ccc([N+](=O)[O-])cc1 | -4.29% (inactive)
13 | CCN1CCN(C(=O)/C=C\C(=O)O)CC1 | -0.06% (inactive)
14 | CSc1nc(-c2ccco2)nn1C(=O)CCc1ccccc1 | 99.4% (active)
15 | Cc1nc(SCC(=O)N2CC(=O)Nc3ccccc32)c2c(C)c(C)sc2n1 | -0.55% (inactive)
16 | CC1COc2ccccc2N1S(=O)(=O)c1ccccc1 (stereo unspecified) | 4.45% (inactive)

Row | Compound | inhibition
17 | Cc1ccccc1Cn1nc(C)c(NC(=O)C(F)(F)F)c1C | -1.16% (inactive)
18 | CC(=O)c1sc2nc(SCC(=O)N3CCCCC3)[nH]c(=O)c2c1C | -2.78% (inactive)
19 | COC(=O)c1cc2c(N)c(C(=O)c3ccc(Cl)cc3)sc2nc1C(OC)OC | 3.67% (inactive)
20 | Clc1ccc(CSc2nnc3c(n2)[nH]c2ccccc23)cc1 | -0.71% (inactive)
21 | Cc1cc(C)cc(N(CC(=O)Nc2c(C)n(C)n(-c3ccccc3)c2=O)S(C)(=O)=O)c1 | 4.95% (inactive)
22 | CC(=O)NNC(=O)c1csc(Cc2c(Cl)sc3ccc(Cl)cc23)n1 | -1.7% (inactive)
23 | C/C(=C/C(=O)N1CCN(C)CC1)C(=O)O | 103% (active)
24 | CCN1CCN(c2nc(Nc3cc(OC)ccc3OC)nc(Nc3cc(OC)ccc3OC)n2)CC1 | -2.15% (inactive)
25 | COc1ccc(CN2CCC(c3nc4ccc(Cl)cc4[nH]3)CC2)cc1 | 1.55% (inactive)
26 | COc1ccc(CC(=O)n2nc(-c3cccnc3)nc2N)cc1 | 89.7% (active)
27 | Cc1nc2cc(NC(=O)Nc3cccc(F)c3)ccc2n1C | 13.7% (inactive)
28 | COc1ccc(-c2nn(C)c(=O)c3ccccc23)cc1NC(=O)COc1ccccc1 | 3.07% (inactive)
29 | CC(C)CC(CC(C)C)=NNC(=O)c1ccc(CSc2nncn2C)cc1 | 6.95% (inactive)
30 | O=C(Nn1cnnc1)c1ccc([N+](=O)[O-])cc1 | -7.16% (inactive)
31 | COc1ccccc1N1CCN(c2ccc([N+](=O)[O-])nc2)CC1 | 1.48% (inactive)
